Active and inactive are the calls of the source. The calls are words filed in the database; no cut-off is given here.
How the values were obtained:
[1] = target: Microtubule-associated protein tau (Homo sapiens) (UniProt P10636); test: Inhibition of heparin-induced 4R tau (unknown origin) aggregation at 200 uM after 24 hrs by filter trap assay
In short: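 Heparin-induced fibrillisation of 4R tau in PBS with 200 μM compound, 37 °C, 24 h. Fibrils diluted to 0.8 μM tau in 2% SDS, vacuum-filtered through membrane, washed twice with 2% SDS, probed with 4R tau-specific antibody, chemiluminescent dot detection and densitometry; 7 independent experiments.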

[2] = target: Microtubule-associated protein tau (Homo sapiens) (UniProt P10636); test: Induction of heparin-induced recombinant 4R tau (unknown origin) fibril oxidation at cysteine residues at 200 uM after 2 hrs by oregon green binding assay
In short: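 Recombinant 4R tau (10 μM) fibrillised with 40 μM heparin in sodium acetate buffer pH 7, ± 200 μM compound, 37 °C, 2 h. Controls reduced with 1 mM DTT or oxidised with 20% v/v DMSO. Then labeled with Oregon green-iodoacetamide 30 min at room temperature, SDS-PAGE, fluorescence imaging. Band intensity normalized to Coomassie-stained total tau; 5 independent experiments.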

[3] = target: Microtubule-associated protein tau (Homo sapiens) (UniProt P10636); test: Inhibition of heparin-induced 4R tau (unknown origin) aggregation at 100 uM after 3 days by ThT fluorescence assay relative to control
In short: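 20 μM 4R tau plus 5 μM heparin (avg MW 15 000) in 100 mM sodium acetate pH 7.0, ± 100 μM compound, incubated 3 days at 37 °C with 1 mM DTT added daily. ThT 12.5 μM then added, 1 h at room temperature. Spectra read with excitation 440 nm, emission 450–750 nm; intensity at emission maximum compared with tau alone.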

Microtubule-associated protein tau (Homo sapiens), sequence (P10636 whole entry): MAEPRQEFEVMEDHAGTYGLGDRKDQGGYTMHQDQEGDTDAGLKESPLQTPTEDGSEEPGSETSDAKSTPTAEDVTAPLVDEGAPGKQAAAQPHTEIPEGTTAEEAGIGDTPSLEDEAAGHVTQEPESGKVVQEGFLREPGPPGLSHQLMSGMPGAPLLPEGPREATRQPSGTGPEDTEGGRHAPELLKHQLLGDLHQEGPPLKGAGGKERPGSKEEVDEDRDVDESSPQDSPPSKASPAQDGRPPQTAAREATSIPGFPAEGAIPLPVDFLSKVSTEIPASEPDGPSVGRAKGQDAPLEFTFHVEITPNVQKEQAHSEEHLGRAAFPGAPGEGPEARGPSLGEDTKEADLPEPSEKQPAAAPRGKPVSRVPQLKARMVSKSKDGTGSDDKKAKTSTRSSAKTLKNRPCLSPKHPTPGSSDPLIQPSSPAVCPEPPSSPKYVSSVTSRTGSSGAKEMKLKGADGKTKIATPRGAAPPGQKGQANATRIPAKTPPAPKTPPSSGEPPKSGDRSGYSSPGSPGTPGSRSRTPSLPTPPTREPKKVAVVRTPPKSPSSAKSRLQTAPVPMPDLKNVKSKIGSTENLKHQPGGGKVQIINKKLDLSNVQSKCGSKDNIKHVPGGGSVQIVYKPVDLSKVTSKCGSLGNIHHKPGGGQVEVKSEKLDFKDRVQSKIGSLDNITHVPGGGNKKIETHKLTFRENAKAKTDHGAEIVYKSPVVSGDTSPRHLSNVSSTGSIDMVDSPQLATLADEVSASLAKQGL

inhibition [1] | Activity [2] | inhibition [3] [%] | SMILES
Active | inactive | 33 | C=CCO/N=C(\C(=O)NC1CC1)c1csc(N)c1C(=O)Nc1ccc(F)cc1
Active | Active | 30 | Nc1scc(/C(=N/O)C(=O)NC2CC2)c1C(=O)NC12CC3CC(CC(C3)C1)C2
Active | Active |  | Nc1scc(/C(=N/O)C(=O)NC2CC2)c1C(=O)Nc1ccc(F)cc1
Active | Active | 51 | Nc1scc2c(C(=O)NC3CC3)nn(-c3ccc(F)cc3)c(=O)c12

From ChEMBL document CHEMBL4261481, “Ring-opened aminothienopyridazines as novel tau aggregation inhibitors” (Medchemcomm, 2017)
